From PMC9148379 (Alzheimer's & Dementia, 2021)
Like-named read-outs stand apart in the source and are kept apart here.

Columns and labels:
[1] = cited from earlier work; for time from which levels in whole blood at RT started declining: different assays than used in this study
[2] = Experiment 8: aliquot freeze-thawing; format: in vitro ADME, human; conditions: EDTA plasma; for impact of sample freeze–thawing (up to four cycles) on values: six Aβ assays
Method in brief: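 Human EDTA plasma subjected to repeated freeze–thaw was compared with reference aliquots (centrifuged 1800 × g at room temperature after 30 min standing at room temperature, aliquoted immediately, stored at −80°C). Each value was normalized to its reference as %recovery, and the group median per condition was taken. A median change >10% was deemed relevant. GFAP was measured with the pre-commercial Simoa Neurology 4-Plex E kit.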

[3] = Experiment 7: two-week intermediate storage in the fridge; format: in vitro ADME, human; conditions: EDTA plasma, 2 weeks at −20°C before −80°C; six Aβ assays
[4] = cited from earlier work
[5] = cited from earlier work; remark: listed apart in the source
[6] = format: in vitro ADME, human; conditions: EDTA whole blood, Simoa N3PA

Row | Substance | time from which levels in whole blood at RT started declining ([1]; ref 33) | time from which levels in whole blood at RT started declining ([1]; ref 36) | impact of sample freeze–thawing (up to four cycles) on values [2] | decrease of values after two‐week intermittent storage at −20°C [3] | time from which levels in separated plasma decline at RT [4] | median recovery after four additional freeze–thaw cycles, other biomarkers ([2]; GFAP by Simoa N4PE) | change at the second freeze–thaw cycle ([2]; Simoa N4PE) | plasma levels at freeze–thaw cycle 4 [5] | time for which t‐tau was stable prior to centrifugation ([1]; other t‐tau assays) | median recovery, tubes held at RT for 3 hours pending centrifugation ([6]; 3 hours) | median recovery, tubes held at RT for 24 hours pending centrifugation ([6]; 24 hours)
1 | Aβ40: endogenous amyloid beta 40 peptide measured in blood as Alzheimer's disease biomarker | 1 h | 48 h | did not impact | did not | 8 h |  |  |  |  |  | 
2 | Aβ42: endogenous amyloid beta 42 peptide measured in blood as Alzheimer's disease biomarker | 1 h | 6 h | did not impact | did not | 6 h |  |  |  |  |  | 
3 | glial fibrillary acidic protein [GFAP] |  |  |  |  |  | 113% | no change | remained stable |  |  | 
4 | total tau [t‐tau] |  |  |  |  |  |  |  |  | up to 6 hours | 83% | 49%
